Results taken from ChEMBL document CHEMBL1141720, “A study of the structure-activity relationship of GABA(A)-benzodiazepine receptor bivalent ligands by conformational analysis with low temperature NMR and X-ray analysis” (Bioorg Med Chem, 2008).

Experiments:
Format in all cases: cell-based
[1] = biological target: T1, GABA-A receptor; alpha-2/beta-3/gamma-2 (Homo sapiens, UniProt P18507+P28472+P47869); experiment: Displacement of [3H]flunitrazepam from human recombinant GABAA alpha-2-beta-3-gamma-2 receptor expressed in HEK293 cells
T1 sequence (P18507 whole entry): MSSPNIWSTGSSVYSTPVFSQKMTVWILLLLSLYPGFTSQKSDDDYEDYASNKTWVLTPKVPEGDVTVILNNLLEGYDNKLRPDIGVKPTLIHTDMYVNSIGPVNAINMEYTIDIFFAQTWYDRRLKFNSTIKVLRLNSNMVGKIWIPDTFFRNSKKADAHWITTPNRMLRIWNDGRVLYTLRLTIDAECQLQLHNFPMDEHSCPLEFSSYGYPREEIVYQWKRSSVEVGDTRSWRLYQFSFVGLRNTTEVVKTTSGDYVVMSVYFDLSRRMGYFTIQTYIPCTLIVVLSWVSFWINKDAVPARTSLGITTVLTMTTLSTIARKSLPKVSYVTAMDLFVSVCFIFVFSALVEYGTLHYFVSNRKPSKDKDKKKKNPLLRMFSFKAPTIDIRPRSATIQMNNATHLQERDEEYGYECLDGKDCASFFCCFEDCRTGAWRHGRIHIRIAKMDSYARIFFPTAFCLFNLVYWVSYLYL
T1 sequence (P28472 whole entry): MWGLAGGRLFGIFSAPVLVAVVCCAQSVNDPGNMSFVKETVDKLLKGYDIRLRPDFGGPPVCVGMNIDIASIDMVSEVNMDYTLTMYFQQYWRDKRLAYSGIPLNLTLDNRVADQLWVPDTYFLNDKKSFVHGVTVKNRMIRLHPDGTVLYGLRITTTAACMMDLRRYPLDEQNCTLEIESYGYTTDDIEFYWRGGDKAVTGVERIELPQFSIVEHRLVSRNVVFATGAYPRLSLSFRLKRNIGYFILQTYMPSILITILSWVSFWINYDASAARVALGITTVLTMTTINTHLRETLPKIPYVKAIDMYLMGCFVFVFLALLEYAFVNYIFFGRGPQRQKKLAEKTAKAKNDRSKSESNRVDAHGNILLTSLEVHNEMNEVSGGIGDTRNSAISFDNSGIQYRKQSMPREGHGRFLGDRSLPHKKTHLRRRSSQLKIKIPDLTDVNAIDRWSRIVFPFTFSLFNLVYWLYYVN
T1 sequence (P47869 whole entry): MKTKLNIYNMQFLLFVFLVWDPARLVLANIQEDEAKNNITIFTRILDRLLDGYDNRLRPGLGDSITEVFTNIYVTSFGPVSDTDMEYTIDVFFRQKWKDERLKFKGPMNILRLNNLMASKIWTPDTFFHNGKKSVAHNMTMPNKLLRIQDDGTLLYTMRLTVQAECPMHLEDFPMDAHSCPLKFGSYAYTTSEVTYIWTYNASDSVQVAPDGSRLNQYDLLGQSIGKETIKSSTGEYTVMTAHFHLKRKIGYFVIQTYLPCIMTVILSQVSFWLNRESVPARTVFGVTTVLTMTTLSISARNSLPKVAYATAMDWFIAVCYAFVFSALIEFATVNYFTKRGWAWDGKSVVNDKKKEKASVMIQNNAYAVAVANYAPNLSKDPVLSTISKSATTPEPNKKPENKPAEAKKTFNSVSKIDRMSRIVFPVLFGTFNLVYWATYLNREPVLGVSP
Procedure, shortened: (§1)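 Membranes from the receptor-expressing cells were harvested in hypotonic 50 mM Tris-acetate, pH 7.4 at 4°C. They were incubated with [3H]flunitrazepam in 0.5 mL for 1 h at 4°C. Nonspecific binding was taken with 100 μM diazepam. Reactions were filtered onto 0.3% polyethyleneimine-treated GF/C filters, washed three times with ice-cold buffer, and counted by liquid scintillation. Protein was measured by Bio-Rad assay against a BSA standard.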

[2] = biological target: T2, GABA-A receptor; alpha-1/beta-3/gamma-2 (Homo sapiens, UniProt P14867+P18507+P28472); experiment: Displacement of [3H]flunitrazepam from human recombinant GABAA alpha-1-beta-3-gamma-2 receptor expressed in HEK293 cells; procedure, shortened: as §1
T2 sequence (P14867 whole entry): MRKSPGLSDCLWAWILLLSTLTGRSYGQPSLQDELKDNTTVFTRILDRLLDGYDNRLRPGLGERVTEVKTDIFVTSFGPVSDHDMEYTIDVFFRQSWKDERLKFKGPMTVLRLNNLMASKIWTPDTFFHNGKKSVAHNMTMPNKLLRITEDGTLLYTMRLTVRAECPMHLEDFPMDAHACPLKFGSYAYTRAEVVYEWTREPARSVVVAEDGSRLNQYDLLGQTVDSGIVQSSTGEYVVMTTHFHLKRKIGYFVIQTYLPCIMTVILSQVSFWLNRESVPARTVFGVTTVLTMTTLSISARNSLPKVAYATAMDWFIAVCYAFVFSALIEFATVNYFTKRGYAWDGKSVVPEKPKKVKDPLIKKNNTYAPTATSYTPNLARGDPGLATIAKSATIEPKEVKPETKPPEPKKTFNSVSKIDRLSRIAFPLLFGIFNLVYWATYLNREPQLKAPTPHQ
T2 sequence (P18507 whole entry): T1 sequence (P18507 whole entry)
T2 sequence (P28472 whole entry): T1 sequence (P28472 whole entry)

[3] = biological target: T3, GABA-A receptor; alpha-5/beta-3/gamma-2 (Homo sapiens, UniProt P18507+P28472+P31644); experiment: Displacement of [3H]flunitrazepam from human recombinant GABAA alpha-5-beta-3-gamma-2 receptor expressed in HEK293 cells; procedure, shortened: as §1
T3 sequence (P18507 whole entry): T1 sequence (P18507 whole entry)
T3 sequence (P28472 whole entry): T1 sequence (P28472 whole entry)
T3 sequence (P31644 whole entry): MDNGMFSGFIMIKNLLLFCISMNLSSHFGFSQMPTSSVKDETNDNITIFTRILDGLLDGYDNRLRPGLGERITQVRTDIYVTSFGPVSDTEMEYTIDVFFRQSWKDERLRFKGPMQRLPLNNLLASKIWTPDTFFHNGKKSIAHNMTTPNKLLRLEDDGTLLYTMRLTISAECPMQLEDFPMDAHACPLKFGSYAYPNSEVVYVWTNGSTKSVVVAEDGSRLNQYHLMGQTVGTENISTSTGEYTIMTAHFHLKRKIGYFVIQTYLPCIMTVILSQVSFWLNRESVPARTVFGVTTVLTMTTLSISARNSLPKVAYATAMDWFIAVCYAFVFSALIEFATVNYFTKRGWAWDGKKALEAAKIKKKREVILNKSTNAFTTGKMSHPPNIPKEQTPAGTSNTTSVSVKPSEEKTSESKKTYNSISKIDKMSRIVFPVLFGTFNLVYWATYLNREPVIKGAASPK

[4] = biological target: T4, Gamma-aminobutyric acid receptor subunit alpha-3 (Homo sapiens, UniProt P18507+P28472+P34903); experiment: Displacement of [3H]flunitrazepam from human recombinant GABAA alpha-3-beta-3-gamma-2 receptor expressed in HEK293 cells; procedure, shortened: as §1
T4 sequence (P34903 whole entry): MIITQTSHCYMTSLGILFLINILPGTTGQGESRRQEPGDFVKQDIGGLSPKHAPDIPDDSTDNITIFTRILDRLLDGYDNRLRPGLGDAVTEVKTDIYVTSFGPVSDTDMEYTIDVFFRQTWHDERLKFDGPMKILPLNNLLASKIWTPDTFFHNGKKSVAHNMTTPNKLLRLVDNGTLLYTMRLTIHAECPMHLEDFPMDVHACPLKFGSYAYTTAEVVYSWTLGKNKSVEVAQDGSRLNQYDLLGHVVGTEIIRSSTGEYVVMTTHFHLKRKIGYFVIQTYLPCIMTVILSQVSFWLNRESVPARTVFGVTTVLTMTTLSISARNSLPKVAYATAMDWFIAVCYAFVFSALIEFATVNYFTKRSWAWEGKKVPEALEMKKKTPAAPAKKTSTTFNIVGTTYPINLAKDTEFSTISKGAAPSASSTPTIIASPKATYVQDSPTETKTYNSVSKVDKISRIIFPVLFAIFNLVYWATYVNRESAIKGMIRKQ

[5] = biological target: GABA A receptor alpha-4/beta-3/gamma-2 (Homo sapiens, UniProt P18507+P28472+P48169); experiment: Displacement of [3H]flunitrazepam from human recombinant GABAA alpha-4-beta-3-gamma-2 receptor expressed in HEK293 cells; procedure, shortened: as §1
[6] = biological target: GABA-A receptor; alpha-6/beta-3/gamma-2 (Homo sapiens, UniProt P18507+P28472+Q16445); experiment: Displacement of [3H]flunitrazepam from human recombinant GABAA alpha-6-beta-3-gamma-2 receptor expressed in HEK293 cells; procedure, shortened: as §1
Sequence of GABA-A receptor; alpha-6/beta-3/gamma-2 (Q16445 whole entry, one chain of several): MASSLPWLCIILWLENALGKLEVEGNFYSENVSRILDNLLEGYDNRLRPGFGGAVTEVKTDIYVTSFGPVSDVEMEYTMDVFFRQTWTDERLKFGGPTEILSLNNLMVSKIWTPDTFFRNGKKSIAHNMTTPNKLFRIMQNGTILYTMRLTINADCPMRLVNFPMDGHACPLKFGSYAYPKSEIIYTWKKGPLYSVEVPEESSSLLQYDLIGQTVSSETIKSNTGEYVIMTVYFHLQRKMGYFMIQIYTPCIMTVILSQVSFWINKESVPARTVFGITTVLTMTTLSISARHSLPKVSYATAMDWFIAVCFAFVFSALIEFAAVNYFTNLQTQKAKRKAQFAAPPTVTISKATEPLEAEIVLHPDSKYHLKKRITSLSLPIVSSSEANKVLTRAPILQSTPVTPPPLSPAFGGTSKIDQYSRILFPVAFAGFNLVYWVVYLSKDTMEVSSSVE

Sequence of GABA A receptor alpha-4/beta-3/gamma-2 (P48169 whole entry, one chain of several): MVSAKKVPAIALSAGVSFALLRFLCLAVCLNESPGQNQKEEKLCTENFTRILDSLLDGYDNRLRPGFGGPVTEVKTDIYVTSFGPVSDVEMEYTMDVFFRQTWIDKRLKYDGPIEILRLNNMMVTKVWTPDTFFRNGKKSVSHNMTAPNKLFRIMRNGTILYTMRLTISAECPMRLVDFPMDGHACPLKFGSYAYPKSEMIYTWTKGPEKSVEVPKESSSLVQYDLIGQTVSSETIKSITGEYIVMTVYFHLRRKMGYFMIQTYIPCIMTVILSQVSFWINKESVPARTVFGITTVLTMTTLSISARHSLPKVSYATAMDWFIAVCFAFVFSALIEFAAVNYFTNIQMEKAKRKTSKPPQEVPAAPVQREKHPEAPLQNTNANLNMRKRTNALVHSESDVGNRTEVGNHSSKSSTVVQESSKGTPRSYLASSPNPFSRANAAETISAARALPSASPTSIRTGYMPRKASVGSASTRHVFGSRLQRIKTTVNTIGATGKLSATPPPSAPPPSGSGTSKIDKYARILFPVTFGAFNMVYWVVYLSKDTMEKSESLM

Structure (SMILES) | Ki [1] [nM] | Ki [2] [nM] | Ki [3] [nM] | Ki [4] [nM] | Ki [5] [nM] | Ki [6] [nM]
C#Cc1ccc2c(c1)C(=O)N(C)Cc1c(C(=O)OCOCOC(=O)c3ncn4c3CN(C)C(=O)c3cc(C#C)ccc3-4)ncn1-2 | 2690 | 3800 | 76.1 | 1860 | – | –
C#Cc1ccc2c(c1)C(c1ccccc1)=NCc1c(C(=O)OCCCOC(=O)c3ncn4c3CN=C(c3ccccc3)c3cc(C#C)ccc3-4)ncn1-2 | 7.4 | 236 | 194 | 272 | > 5000 | > 5000
CCc1ccc2c(c1)C(=O)N(C)Cc1c(C(=O)OCCCOC(=O)c3ncn4c3CN(C)C(=O)c3cc(CC)ccc3-4)ncn1-2 | 4700 | 1850 | 101 | 8550 | – | 5000
C#Cc1ccc2c(c1)C(=O)N(C)Cc1c(C(=O)OCC)ncn1-2 | – | – | – | – | 5.3 | –
C#Cc1ccc2c(c1)C(c1ccccc1)=NCc1c(C(=O)OCCOCCOC(=O)c3ncn4c3CN=C(c3ccccc3)c3cc(C#C)ccc3-4)ncn1-2 | 5000 | 460 | 5000 | – | – | 5000
C#Cc1ccc2c(c1)C(=O)N(C)Cc1c(C(=O)OCCCCCOC(=O)c3ncn4c3CN(C)C(=O)c3cc(C#C)ccc3-4)ncn1-2 | 661 | 231 | 5.4 | 2670 | – | 54.2
